Results reported in ChEMBL document CHEMBL1208666, “Novel 6,8-dibromo-4(3H)quinazolinone derivatives of anti-bacterial and anti-fungal activities” (2010).
≈ marks a conversion by molar mass, not a printed value. Calls of active or inactive are those of the source. The rule behind the calls is not given here.

Experiments:
Escherichia coli [1] = assay: Antibacterial activity against Escherichia coli O157 at 100 ug/ml after 24 hrs by paper disc diffusion technique; format: functional; details: O157, 24 h, read-out: IZ
Escherichia coli [2] = assay: Antibacterial activity against Escherichia coli O157 after 24 hrs by agar streak dilution method; format: functional; details: O157, 24 h
Salmonella typhimurium [3] = assay: Antibacterial activity against Salmonella Typhimurium at 100 ug/ml after 24 hrs by paper disc diffusion technique; format: functional, Salmonella enterica subsp. enterica serovar Typhimurium; details: Salmonella enterica, read-out: IZ
How it was run: (§1)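 Paper disc diffusion on Mueller Hinton agar, autoclaved at 120 °C for 30 min. Medium at 40–50 °C was seeded at 1 ml/100 ml with a 10^5 cfu/ml suspension matched to 0.9 McFarland. It was poured 3–4 mm deep, and discs with compound in DMSO were laid on it. Plates were pre-incubated 1 h at room temperature, then 37 °C for 24 h. The inhibition zone was measured.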

Salmonella typhimurium [4] = assay: Antibacterial activity against Salmonella Typhimurium after 24 hrs by agar streak dilution method; format: functional, Salmonella enterica subsp. enterica serovar Typhimurium; details: Salmonella enterica
How it was run: (§2)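 Agar streak dilution on Mueller Hinton agar. Compound stock in DMSO was added in graded amounts to molten sterile agar at 40–50 °C. This was poured 3–4 mm deep and left to solidify. Bacterial suspension of about 10^5 cfu/ml was applied to the serially diluted plates. Plates were incubated at 37 °C for 24 h to read the MIC. Strains were food-poisoning isolates from animal byproducts.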

Listeria monocytogenes [5] = assay: Antibacterial activity against Listeria monocytogenes at 100 ug/ml after 24 hrs by paper disc diffusion technique; format: functional; details: read-out: IZ; how it was run: as §1
Listeria monocytogenes [6] = assay: Antibacterial activity against Listeria monocytogenes after 24 hrs by agar streak dilution method; format: functional; how it was run: as §2
Staphylococcus aureus [7] = assay: Antibacterial activity against Staphylococcus aureus at 100 ug/ml after 24 hrs by paper disc diffusion technique; format: functional; details: read-out: IZ; how it was run: as §1
Staphylococcus aureus [8] = assay: Antibacterial activity against Staphylococcus aureus after 24 hrs by agar streak dilution method; format: functional; how it was run: as §2
Pseudomonas aeruginosa [9] = assay: Antibacterial activity against Pseudomonas aeruginosa at 100 ug/ml after 24 hrs by paper disc diffusion technique; format: functional; details: read-out: IZ; how it was run: as §1
Pseudomonas aeruginosa [10] = assay: Antibacterial activity against Pseudomonas aeruginosa after 24 hrs by agar streak dilution method; format: functional; how it was run: as §2
Bacillus cereus [11] = assay: Antibacterial activity against Bacillus cereus at 100 ug/ml after 24 hrs by paper disc diffusion technique; format: functional; details: read-out: IZ; how it was run: as §1
Bacillus cereus [12] = assay: Antibacterial activity against Bacillus cereus after 24 hrs by agar streak dilution method; format: functional; how it was run: as §2
Candida albicans [13] = assay: Antifungal activity against Candida albicans at 100 ug/ml after 48 hrs by paper disc diffusion technique; format: functional; details: for zone of inhibition at 100 µg/mL: read-out: IZ
How it was run: (§3)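 Paper disc diffusion on Sabouraud dextrose agar, autoclaved at 120 °C for 30 min. Medium at 40–50 °C was seeded at 1 ml/100 ml with a 10^5 cfu/ml fungal suspension matched to 0.9 McFarland. It was poured 3–4 mm deep, and compound discs in DMSO were applied. Plates were pre-incubated 1 h at room temperature, then 28 °C for 48 h. The inhibition zone was recorded.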

Aspergillus flavus [14] = assay: Antifungal activity against Aspergillus flavus at 100 ug/ml after 48 hrs by paper disc diffusion technique; format: functional; details: read-out: IZ; how it was run: as §3
Aspergillus flavus [15] = assay: Antifungal activity against Aspergillus flavus after 48 hrs by agar streak dilution method; format: functional
How it was run: (§4)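 Fungal MIC by agar streak dilution on Sabouraud dextrose agar. Compound stock in DMSO was added in graded amounts to molten sterile medium at 40–50 °C. This was poured 3–4 mm deep and left to solidify. Fungal suspension of about 10^5 cfu/ml was applied to the serially diluted plates. Plates were incubated at 37 °C for 48 h.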

Candida albicans [16] = assay: Antifungal activity against Candida albicans after 48 hrs by agar streak dilution method; format: functional; how it was run: as §4

SMILES	zone of inhibition at 100 µg/mL (Escherichia coli [1])	MIC (Escherichia coli [2])	zone of inhibition at 100 µg/mL (Salmonella typhimurium [3])	MIC (Salmonella typhimurium [4])	zone of inhibition at 100 µg/mL (Listeria monocytogenes [5])	MIC (Listeria monocytogenes [6])	zone of inhibition at 100 µg/mL (Staphylococcus aureus [7])	MIC (Staphylococcus aureus [8])	zone of inhibition at 100 µg/mL (Pseudomonas aeruginosa [9])	MIC (Pseudomonas aeruginosa [10])	zone of inhibition at 100 µg/mL (Bacillus cereus [11])	MIC (Bacillus cereus [12])	inhibition zone (IZ) (Candida albicans [13])	zone of inhibition at 100 µg/mL (Aspergillus flavus [14])	MIC (Aspergillus flavus [15])	zone of inhibition at 100 µg/mL (Candida albicans [13])	MIC (Candida albicans [16])
O=C(NN1C(=O)CCC1=O)c1ccc(-n2c(-c3ccccc3)nc3c(Br)cc(Br)cc3c2=O)cc1	9 mm	> 50 µg/mL	18 mm	1.7 µg/mL (≈ 2.85 µM)	12 mm	50 µg/mL (≈ 83.9 µM)	9 mm	> 50 µg/mL	11 mm	> 50 µg/mL	9 mm	> 50 µg/mL	inactive	17 mm	3.5 µg/mL (≈ 5.87 µM)		
O=C(N/N=C/c1ccccc1O)c1ccc(-n2c(-c3ccccc3)nc3c(Br)cc(Br)cc3c2=O)cc1	10 mm	50 µg/mL (≈ 80.9 µM)	13 mm	30 µg/mL (≈ 48.5 µM)	11 mm	50 µg/mL (≈ 80.9 µM)	15 mm	12.5 µg/mL (≈ 20.2 µM)	11 mm	> 50 µg/mL	13 mm	25.5 µg/mL (≈ 41.2 µM)	inactive	15 mm	10.5 µg/mL (≈ 17 µM)		
CC(=O)NNC(=O)c1ccc(-n2c(-c3ccccc3)nc3c(Br)cc(Br)cc3c2=O)cc1	9 mm	> 50 µg/mL	14 mm	30 µg/mL (≈ 53.9 µM)	14 mm	35 µg/mL (≈ 62.9 µM)	11 mm	40 µg/mL (≈ 71.9 µM)	13 mm	25 µg/mL (≈ 44.9 µM)	9 mm	> 50 µg/mL	inactive	22 mm	1.2 µg/mL (≈ 2.16 µM)		
O=C(N/N=C/c1ccc(Cl)c(Cl)c1)c1ccc(-n2c(-c3ccccc3)nc3c(Br)cc(Br)cc3c2=O)cc1	14 mm	25 µg/mL (≈ 37.2 µM)	11 mm	50 µg/mL (≈ 74.5 µM)	13 mm	25 µg/mL (≈ 37.2 µM)	14 mm	25 µg/mL (≈ 37.2 µM)	14 mm	25 µg/mL (≈ 37.2 µM)	17 mm	1.56 µg/mL (≈ 2.32 µM)		12 mm	19 µg/mL (≈ 28.3 µM)	11 mm	25 µg/mL (≈ 37.2 µM)
NNC(=O)c1ccc(-n2c(-c3ccccc3)nc3c(Br)cc(Br)cc3c2=O)cc1	10 mm	> 50 µg/mL	11 mm	50 µg/mL (≈ 97.2 µM)	11 mm	50 µg/mL (≈ 97.2 µM)	10 mm	> 50 µg/mL	13 mm	25 µg/mL (≈ 48.6 µM)	12 mm	25 µg/mL (≈ 48.6 µM)	inactive	15 mm	18.5 µg/mL (≈ 36 µM)		
O=C(NN1C(=O)C=CC1=O)c1ccc(-n2c(-c3ccccc3)nc3c(Br)cc(Br)cc3c2=O)cc1	9 mm	> 50 µg/mL	17 mm	2.9 µg/mL (≈ 4.88 µM)	11 mm	> 50 µg/mL	9 mm	> 50 µg/mL	11 mm	> 50 µg/mL	9 mm	50 µg/mL (≈ 84.1 µM)		17 mm	4.5 µg/mL (≈ 7.57 µM)	10 mm	25 µg/mL (≈ 42.1 µM)
COc1ccc(/C=N/NC(=O)c2ccc(-n3c(-c4ccccc4)nc4c(Br)cc(Br)cc4c3=O)cc2)cc1	8 mm	> 50 µg/mL	10 mm	> 50 µg/mL	12 mm	50 µg/mL (≈ 79.1 µM)	11 mm	50 µg/mL (≈ 79.1 µM)	11 mm	> 50 µg/mL	13 mm	35.5 µg/mL (≈ 56.1 µM)	inactive	11 mm	25 µg/mL (≈ 39.5 µM)		
O=C(N/N=C/c1ccccc1)c1ccc(-n2c(-c3ccccc3)nc3c(Br)cc(Br)cc3c2=O)cc1	11 mm	45 µg/mL (≈ 74.7 µM)	10 mm	> 50 µg/mL	13 mm	35 µg/mL (≈ 58.1 µM)	12 mm	25 µg/mL (≈ 41.5 µM)	12 mm	50 µg/mL (≈ 83 µM)	12 mm	30 µg/mL (≈ 49.8 µM)	inactive	10 mm	25 µg/mL (≈ 41.5 µM)		
